GalR3 antag = GalR3 antagonists in HEK293 cells, primary screen, cell-based, fluorescence readout | Galanin receptor type 3 (Homo sapiens), O60755 | HEK293 GalR3-CNG cAMP membrane potential fluorescence; galR3 body fused to GalR1 C-terminus | inhibition, % at 3 µM | 360,000 tested, 0.44% active | AID 651719, 2012;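 active = inhibition above the screen-wide average plus 3 SD, cut at about 13% in these data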;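 note: forskolin and galanin both at EC90 stimulate the cells; cAMP rise reported by CNG channel membrane potential dye signal; 0% = forskolin plus galanin with DMSO and 100% = forskolin alone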
Target sequence (O60755 1-299 limits assumed): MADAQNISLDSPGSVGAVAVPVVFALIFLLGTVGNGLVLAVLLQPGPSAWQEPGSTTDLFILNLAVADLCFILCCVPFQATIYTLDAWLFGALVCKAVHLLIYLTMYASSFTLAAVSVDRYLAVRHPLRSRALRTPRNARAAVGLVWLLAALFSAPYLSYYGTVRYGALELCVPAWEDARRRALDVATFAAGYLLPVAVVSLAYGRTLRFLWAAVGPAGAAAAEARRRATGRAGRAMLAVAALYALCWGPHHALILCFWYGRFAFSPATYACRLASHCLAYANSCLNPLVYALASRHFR
NR2E3 ag-1 = NR2E3 agonists in two-hybrid cells, primary screen, cell-based, luminescence, CHO-S, Gal4-NCOR/VP16-NR2E3 | luciferase | inhibition of corepressor binding, % at 3.98 µM | 360,000 tested, 0.35% active | AID 602229, 2012;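 active = inhibition above the mean of all tested compounds plus 3 SD, cut at about 70% in these data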;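 note: 0% = DMSO with NR2E3 transfected cells and 100% = cells lacking NR2E3 construct; higher means lower luciferase signal from less NR2E3 corepressor binding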
Target sequence (Q9Y5X4 whole entry, looked up, the tested form may be a part): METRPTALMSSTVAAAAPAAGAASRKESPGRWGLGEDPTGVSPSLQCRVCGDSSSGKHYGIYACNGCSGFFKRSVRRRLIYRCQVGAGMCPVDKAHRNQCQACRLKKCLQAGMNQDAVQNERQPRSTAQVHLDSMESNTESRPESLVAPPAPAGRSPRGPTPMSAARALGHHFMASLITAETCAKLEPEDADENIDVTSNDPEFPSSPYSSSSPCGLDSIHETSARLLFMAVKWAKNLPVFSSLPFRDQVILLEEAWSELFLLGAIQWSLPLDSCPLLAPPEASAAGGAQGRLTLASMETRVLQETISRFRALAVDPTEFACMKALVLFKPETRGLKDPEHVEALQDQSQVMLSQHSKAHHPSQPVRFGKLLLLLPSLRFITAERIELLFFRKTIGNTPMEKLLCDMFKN
697 NFkB inh = inhibitors of PMA/ionomycin-induced NF-kB reporter, 697 cells, primary screen, B-cell NF-kB inhibitor project, cell-based, luminescence, uHTS. 697 B-cell NF-kB luciferase reporter, 16 h. inhibition, % at 4 µM. 330,000 tested, 0.33% active. AID 435022, 2010; in the data active = inhibition above about 35%
Gli-Sufu block = Gli-Sufu pathway antagonists, primary screen, luciferase luminescence, Sufu-KO-LIGHT cells, uHTS; Sufu-KO-LIGHT fibroblasts, Gli luciferase reporter luminescence; inhibition, % at 5 µM; 340,000 tested, 0.74% active; AID 588413, 2011;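 active = inhibition above about 55%, limit read from the data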;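 note: 0% = DMSO-treated cells and 100% = wells with medium but no cells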
NR2E3 ag-2 = inhibitors of NR2E3-RetCOR corepressor binding, primary screen, NR2E3 agonist project, biochemical, TR-FRET, GST-NR2E3, biotin-RetCOR | Photoreceptor-specific nuclear receptor (Homo sapiens), Q9Y5X4 | 320,000 tested, 0.12% active | inhibition of corepressor binding, % at 4.78 µM | 1536-well | AID 2300, 2010;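 active = percent inhibition above the cutoff of mean plus 3 SD of all tested compounds, set per screening campaign, cut at about 20% in these data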;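 note: 0% = DMSO wells and 100% = biotin wells as full block of FRET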
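Material: NR2E3–RetCOR corepressor complex / Amount: 1.35 nM GST-NR2E3 / Medium: Tris pH 7.5 / Compound: single nominal compound dose of 4.8 µM / Incubation: 5 h at 4 °C / Technique: TR-FRET, Eu(K)-anti-GST donor, streptavidin-D2 acceptor, ex 340, em 617/671 nm / Read-out basis: percent loss of FRET ratio relative to control wells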
Jurkat NFkB inh = inhibitors of induced NF-kB luciferase reporter, primary screen, TCR NF-kB activation inhibitor project, cell-based, luminescence, uHTS. Jurkat, PMA/ionomycin-induced NF-kB luciferase reporter. 330,000 tested, 0.53% active. inhibition, % at 4 µM; in the data active = inhibition above about 50%
NR2E3 ag conf = NR2E3 agonist confirmation in cells, cell-based, luminescence, CHO-S two-hybrid | inhibition, % at 3.98 µM | shares compounds with NR2E3 ag-1 | CHO-S mammalian two-hybrid NR2E3-NCOR, luciferase luminescence | 2,300 tested, 51% active;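 active = average inhibition above a cutoff equal to the mean inhibition of all tested compounds plus one SD, cut at about 70% in these data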;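 note: 0% = DMSO in NR2E3 cells and 100% = DMSO in cells lacking NR2E3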
GAL4-VP16 luc = GAL4-VP16 reporter modulators, confirmation, counter-screen for NR2E3 agonist project, cell-based, luminescence, CHO-S, high throughput | inhibition, % at 3.98 µM | 2,300 tested, 29% active | CHO-S GAL4-VP16 luciferase reporter | shares compounds with NR2E3 ag-1 | AID 624379, 2012;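 active = mean inhibition above a cutoff equal to the average over all tested compounds plus one standard deviation, cut at about 70% in these data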;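 note: luciferase from a UAS reporter driven by GAL4-VP16 transactivation; 0% = DMSO with VP16-transfected cells and 100% = DMSO with cells lacking VP16; higher means less reporter light so more repression of VP16 activity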
* marks the source's active call; other numbers are inactive results; . = no result shown. Hits are enriched below; roughly 1.8% of the tested compounds scored in any of these assays.

SMILES | GalR3 antag | NR2E3 ag-1 | 697 NFkB inh | Gli-Sufu block | NR2E3 ag-2 | Jurkat NFkB inh | NR2E3 ag conf | GAL4-VP16 luc
COc1ccccc1CC(=O)N1CCN(c2cccc(C(F)(F)F)c2)CC1 | -6 | 50 | -7 | 49 | 2 | 13 | 94* | 71*
CCn1nc(C)c(CNC(=O)c2cc(COc3ccc(F)cc3Cl)on2)c1C | 4 | 51 | -40 | 15 | 1 | 25 | 86* | 71*
O=C(C(=O)N1CCC(CNS(=O)(=O)c2ccc(F)cc2)CC1)c1cccs1 | -6 | . | . | . | . | . | . | .
Cc1ccc(S(=O)(=O)N2[C@@H](c3ccc(C(C)(C)C)cc3)C(C(=O)O)=CC[C@H]2c2ccc(Cl)cc2)cc1 | -8 | 99* | 1 | 0 | . | 4 | 99* | 66
COc1ccc(C2NN=C(c3ccc(C)cc3)S2)cc1 (stereo not drawn) | -9 | -129 | . | -76 | 1 | . | . | .
COc1cnc(-c2ccccn2)nc1Oc1ccc(Cl)c2ccccc12 | -4 | 64 | -8 | 8 | 0 | 3 | 11 | 35
Cc1ccc(NC(=O)C(C)c2ccc(-c3ccccc3)c(F)c2)cc1 (stereo not drawn) | -3 | 74* | -30 | -11 | 0 | 25 | 89* | 77*
O=S(=O)(Nc1cccnc1Cl)c1ccc(-c2ccccc2)cc1 | -10 | 64 | -6 | -6 | 0 | 1 | 53 | 45
COC(=O)C1=C(C)N(CC(C)C)C(=S)NC1c1cccc(Br)c1 (stereo not drawn) | -2 | . | . | . | . | . | . | .
O=C(Nc1oc2ccc(Cl)cc2c(=O)c1-c1ccc(F)cc1)c1ccco1 | 0 | -54 | -8 | -14 | -2 | 4 | . | .
COC1=CC(=O)c2c(ccc3ncnc(N)c23)C1=O | -8 | 102* | . | 56* | . | . | 101* | 101*
CCCc1ccc(C2C3=C(CC(C)(C)CC3=O)NC3=C2C(=O)c2ccccc23)cc1 (stereo not drawn) | 0 | 27 | 14 | 4 | 2 | -12 | . | .
Cc1ccc(-c2ccc(S(=O)(=O)Nc3cccnc3)cc2)cc1 | 0 | 65 | -18 | 0 | 2 | 9 | 84* | 69
CN(C(=O)c1ccnn1C)C1CCCN(Cc2ccccc2F)C1 (stereo not drawn) | -1 | -6 | -1 | 3 | . | -2 | . | .
O=C(Nc1ccc([N+](=O)[O-])cc1)Nc1ccc(OC(F)F)c(Cl)c1 | -7 | 98* | . | 58* | 6 | . | 99* | 94*
CCN1C(C(=O)Nc2cc(C)on2)=C(O)c2ccccc2S1(=O)=O | -9 | -9 | 9 | 1 | 2 | -5 | . | .
COc1ccc(-c2cn(-c3ccc(C)c(C)c3)c(=S)[nH]2)cc1OC | -10 | -39 | -4 | 40 | -1 | -19 | . | .
CCOC(=O)N1CCN(C(=O)c2ccc3nc(N4CCCCC4)sc3c2)CC1 | -3 | -11 | -82 | -10 | -3 | 7 | . | .
O=C(CS(=O)(=O)Cc1ccccc1)NCCc1ccc(F)cc1 | 0 | 9 | 3 | 37 | -5 | 11 | . | .
CCCCc1c(-c2ccccc2OC)ncn1Cc1cccc(C)c1 | -8 | . | . | . | . | . | . | .
NNC(=S)Nc1ccc(S(=O)(=O)N2CCCCC2)cc1 | 5 | -6 | 7 | -6 | 1 | 15 | . | .
COc1ccccc1NS(=O)(=O)c1ccc2oc(SC(C)C(=O)N3CCNC3=O)nc2c1 (stereo not drawn) | -2 | 56 | -14 | 5 | 2 | -15 | 6 | 22
O=[N+]([O-])c1cccc(COc2ccc(CO)cc2)c1 | -6 | . | . | . | . | . | . | .
O=[N+]([O-])c1c(Cl)cc(Cl)cc1Cl | 1 | . | . | . | . | . | . | .
CCn1nc(C(=O)Nc2cc(Cl)ccc2-n2cncn2)c2ccccc2c1=O | 0 | 12 | -5 | 3 | 6 | 0 | . | .
SMILES | GalR3 antag | NR2E3 ag-1 | 697 NFkB inh | Gli-Sufu block | NR2E3 ag-2 | Jurkat NFkB inh | NR2E3 ag conf | GAL4-VP16 luc
Cn1c(SCc2cccc([N+](=O)[O-])c2)nc2ccccc2c1=O | -4 | 49 | -31 | 50 | 2 | 11 | 83* | 65
Cc1cccc(NC(=O)C2C3C=CC(O3)C2C(=O)O)c1C (stereo not drawn) | -3 | 21 | -22 | -14 | 1 | -24 | . | .
Cc1nn(C)cc1C(C)NC(=O)c1cc(COc2c(F)cccc2F)on1 (stereo not drawn) | -3 | 7 | 18 | -13 | 3 | -1 | . | .
Cc1[nH]n2c(=O)cc(C(C)(C)C)nc2c1-c1ccccc1 | 2 | 51 | -38 | 15 | 6 | -1 | 100* | 96*
COc1ccc(NS(=O)(=O)c2ccc(C(=O)N3CCN(c4ccc(F)cc4)CC3)cc2)cc1 | -6 | 75* | 28 | 14 | . | -78 | 74* | 65
Cc1ccsc1-c1nc(CSCC(=O)N2CCN(c3ccccc3)CC2)c(C)o1 | . | 58 | 2 | 46 | 4 | 11 | 35 | 27
CCCc1cc(=O)n2[nH]cc(-c3ccc(Cl)cc3)c2n1 | -11 | 93* | -8 | 8 | . | -3 | 98* | 71*
CCOC(=O)N1CCN(Cc2nnc(-c3cccc(Br)c3)o2)CC1 | 4 | -8 | 6 | -3 | 1 | 2 | . | .
O=C(Nc1nnc(SCc2ccc(F)cc2)s1)c1ccccn1 | -1 | 65 | -45 | 50 | . | 7 | 49 | 5
Cc1cc(C(=O)COC(=O)c2ccccc2Br)c(C)n1CC1CCCO1 (stereo not drawn) | -2 | 89* | -35 | 76* | -1 | 46 | 81* | 71*
Cc1ccc(NS(=O)(=O)c2ccc(NC(=O)C3CC3)cc2)c(C)c1 | 1 | 64 | -7 | 31 | 2 | 3 | 31 | 30
Cn1c(=O)c2c(Nc3ccc(F)cc3)cc(=O)n(-c3ccccc3)c2n(C)c1=O | -6 | 6 | -2 | -1 | -3 | 13 | . | .
CCCN(C(=O)CCc1cn(CCC)c2ccccc12)c1ccc(Oc2cccnc2)cc1 | -12 | . | . | . | . | . | . | .
Cc1ccc(NS(=O)(=O)c2ccc3c(c2)NC(=O)CCS3)cc1F | -7 | -29 | -9 | -7 | 0 | 7 | . | .

Assay outcomes deposited in PubChem by several laboratories.
